Test results reported in paper PMC3495823 (Cell Cycle, 2012).

Experiments:
[1] = Octanol-PBS partition coefficient; type: physicochemical; conditions: n-octanol/PBS, pH 7.4
Method in brief: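 Shake-flask method: 1 mg compound was dissolved in 1 mL octanol-saturated PBS pH 7.4 and shaken with 1 mL PBS-saturated octanol for 24 h at 37°C. Phases were separated by centrifugation (10,000 rpm, 10 min) and each was analysed by LC-MS/MS. LogD7.4 was calculated from the ratio of peak AUCs, each normalized to its injection volume.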

[2] = Tissue distribution by LC-MS/MS after intraperitoneal injection; type: in vivo, mouse; conditions: 20 mg/kg i.p.
Method in brief: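 Mice received 20 mg/kg in peanut oil i.p. or by oral gavage; tissues and cardiac blood were taken 1, 4 and 24 h later, with brain cortex and cerebellum at 4 h. Weighed tissues (or 30 µL serum in water) were extracted three times with dichloromethane and analysed by ESI-positive LC-MS/MS. Levels came from peak AUC against calibration curves, with internal-standard normalization for quantification; three samples per point.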

[3] = normal mice, 4 hours after injection

## CC(C)[C@H](CO)Nc1nc(Nc2ccc(C(=O)O)c(Cl)c2)c2ncn(C(C)C)c2n1 [PVB, purvalanol B]
[1]
  logD: 0.15 ± 0.002
[2]
  detection in kidney, spleen, pancreas, prostate lung and serum: detected
  overall tissue and serum levels compared with VMY: lower than VMY
[2]; [3]
  concentration in cerebellar tissue: not detected
  concentration in cortical tissue: not detected
